Activity calls are given as the source filed them. The calls are words filed in the database; no cut-off is given here.
What was measured:
3T3-L1 = assay: Induction of adipogenesis in mouse 3T3L1 cells; format: functional, cell-based
How it was run: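 Adipogenesis was assessed in 3T3-L1 cells.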

[1] = molecular target: T1, Peroxisome proliferator-activated receptor gamma (Homo sapiens) (UniProt P37231); assay: Agonist activity at […] human PPARgamma expressed in African green monkey CV1 cells up to 30 uM after 24 hrs by luciferase reporter gene assay; format: cell-based
T1 sequence (whole entry): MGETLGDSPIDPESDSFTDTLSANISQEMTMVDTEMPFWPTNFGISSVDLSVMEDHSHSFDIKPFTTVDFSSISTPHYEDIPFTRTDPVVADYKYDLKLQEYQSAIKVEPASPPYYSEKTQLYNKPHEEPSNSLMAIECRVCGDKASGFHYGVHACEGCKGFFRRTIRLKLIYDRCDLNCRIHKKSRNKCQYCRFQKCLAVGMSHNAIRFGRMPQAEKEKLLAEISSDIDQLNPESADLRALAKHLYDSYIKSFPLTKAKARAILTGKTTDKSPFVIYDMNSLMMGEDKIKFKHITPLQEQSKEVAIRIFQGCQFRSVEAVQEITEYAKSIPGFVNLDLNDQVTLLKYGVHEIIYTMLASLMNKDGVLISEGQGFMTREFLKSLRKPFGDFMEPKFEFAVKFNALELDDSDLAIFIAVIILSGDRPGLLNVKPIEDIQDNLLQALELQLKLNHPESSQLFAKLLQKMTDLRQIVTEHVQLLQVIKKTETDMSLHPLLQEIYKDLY
How it was run: (§1)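 PPAR alpha, delta and gamma binding and functional activity were each tested at concentrations up to 30 µM.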

[2] = Protein binding in plasma (unknown origin) by equilibrium dialysis assay; format: ADME, cell-free; details: read-out: PPB
[3] = molecular target: T2, Free fatty acid receptor 1 (Homo sapiens, UniProt O14842); assay: Agonist activity at human GPR40 receptor expressed in HEK293 cells assessed as increase in intracellular calcium flux after 2.5 hrs measured over 3 mins by calcium 4 dye-based FLIPR assay; format: functional, cell-based
T2 sequence (O14842 whole entry): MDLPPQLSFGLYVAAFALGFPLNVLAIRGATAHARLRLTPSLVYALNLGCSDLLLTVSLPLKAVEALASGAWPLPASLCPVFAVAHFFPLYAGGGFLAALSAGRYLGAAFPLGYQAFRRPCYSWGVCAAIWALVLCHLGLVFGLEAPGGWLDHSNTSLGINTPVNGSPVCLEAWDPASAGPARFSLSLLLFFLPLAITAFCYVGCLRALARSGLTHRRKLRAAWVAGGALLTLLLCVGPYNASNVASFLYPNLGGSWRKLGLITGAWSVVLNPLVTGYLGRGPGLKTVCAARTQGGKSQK
How it was run: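 Calcium flux was read by FLIPR in cells carrying recombinant human GPR40. Percent stimulation is relative to the response to 100 µM linoleic acid. EC50 is reported with SEM and n.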

[4] = molecular target: Free fatty acid receptor 1 (Rattus norvegicus) (UniProt Q8K3T4); assay: Agonist activity at rat PK-tagged GPR40 expressed in human U2OS cells assessed as EA-tagged beta-arrestin recruitment after 90 mins in presence of 1 % heat inactivated FBS by beta-galactosidase reporter gene assay relative to untreated control; format: cell-based
Free fatty acid receptor 1 (Rattus norvegicus), sequence (Q8K3T4 whole entry): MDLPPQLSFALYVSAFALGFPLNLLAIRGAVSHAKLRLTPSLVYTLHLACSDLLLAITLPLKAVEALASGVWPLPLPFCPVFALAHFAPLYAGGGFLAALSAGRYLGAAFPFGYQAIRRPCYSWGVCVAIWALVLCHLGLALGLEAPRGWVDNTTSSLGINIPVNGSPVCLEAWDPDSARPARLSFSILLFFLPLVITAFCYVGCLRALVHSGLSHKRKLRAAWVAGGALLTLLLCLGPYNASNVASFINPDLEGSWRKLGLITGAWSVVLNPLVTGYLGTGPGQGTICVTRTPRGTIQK

[5] = molecular target: Free fatty acid receptor 1 (Rattus norvegicus, UniProt Q8K3T4); assay: Agonist activity at rat PK-tagged GPR40 expressed in human U2OS cells assessed as EA-tagged beta-arrestin recruitment after 90 mins in presence of 1 % heat inactivated FBS by beta-galactosidase reporter gene assay; format: cell-based
Free fatty acid receptor 1 (Rattus norvegicus, UniProt Q8K3T4), sequence (Q8K3T4 whole entry): as above
How it was run: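 β-Arrestin recruitment used rat GPR40 in the presence of 1% FBS. EC50 and % maximal stimulation are reported with SEM and n.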

[6] = molecular target: T3, Peroxisome proliferator-activated receptor delta (Homo sapiens) (UniProt Q03181); assay: Agonist activity at GAL4-fused human PPARdelta expressed in African green monkey CV1 cells up to 30 uM after 24 hrs by luciferase reporter gene assay; format: cell-based; how it was run: as §1
T3 sequence (whole entry): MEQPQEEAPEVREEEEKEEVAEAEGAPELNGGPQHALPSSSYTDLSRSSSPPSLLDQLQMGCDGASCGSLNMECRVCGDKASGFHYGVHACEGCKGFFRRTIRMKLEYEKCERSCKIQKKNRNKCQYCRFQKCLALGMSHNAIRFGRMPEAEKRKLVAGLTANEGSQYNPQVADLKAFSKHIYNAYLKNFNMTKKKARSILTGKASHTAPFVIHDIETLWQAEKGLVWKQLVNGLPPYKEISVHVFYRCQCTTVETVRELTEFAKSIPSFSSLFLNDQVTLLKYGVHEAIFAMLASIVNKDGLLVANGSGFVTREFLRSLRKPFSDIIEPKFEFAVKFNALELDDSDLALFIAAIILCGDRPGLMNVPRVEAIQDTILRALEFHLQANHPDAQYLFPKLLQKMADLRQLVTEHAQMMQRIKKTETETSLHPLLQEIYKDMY

[7] = molecular target: T4, Peroxisome proliferator-activated receptor alpha (Homo sapiens) (UniProt Q07869); assay: Agonist activity at GAL4-fused human PPARalpha expressed in African green monkey CV1 cells up to 30 uM after 24 hrs by luciferase reporter gene assay; format: cell-based; how it was run: as §1
T4 sequence (whole entry): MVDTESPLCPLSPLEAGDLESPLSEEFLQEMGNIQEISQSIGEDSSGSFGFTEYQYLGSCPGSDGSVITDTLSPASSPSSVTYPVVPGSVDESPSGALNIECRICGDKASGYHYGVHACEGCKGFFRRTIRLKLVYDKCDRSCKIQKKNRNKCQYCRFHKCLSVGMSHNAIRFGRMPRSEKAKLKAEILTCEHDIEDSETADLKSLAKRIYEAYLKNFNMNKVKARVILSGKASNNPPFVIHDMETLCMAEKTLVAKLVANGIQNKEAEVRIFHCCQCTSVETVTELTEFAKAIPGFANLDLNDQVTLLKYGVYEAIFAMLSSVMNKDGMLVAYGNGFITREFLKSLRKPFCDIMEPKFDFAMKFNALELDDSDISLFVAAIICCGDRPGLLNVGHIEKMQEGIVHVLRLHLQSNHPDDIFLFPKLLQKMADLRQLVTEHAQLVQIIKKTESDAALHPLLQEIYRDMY

[8] = molecular target: T4, Peroxisome proliferator-activated receptor alpha (Homo sapiens); assay: Displacement of [3H]-agonist from human PPARalpha expressed in baculovirus infecetd Sf9 cells system up to 30 uM after 10 hrs in presence of DR2 by scintillation proximity assay; how it was run: as §1
[9] = molecular target: T2, Free fatty acid receptor 1; assay: Agonist activity at human PK-tagged GPR40 expressed in HEK293 cells assessed as EA-tagged beta-arrestin recruitment after 90 mins in presence of 1 % heat inactivated FBS by beta-galactosidase reporter gene assay; format: cell-based
[10] = molecular target: T2, Free fatty acid receptor 1; assay: Agonist activity at human GPR40 receptor expressed in HEK293 cells assessed as increase in intracellular calcium flux after 2.5 hrs measured over 3 mins in presence of 0.1% serum albumin by calcium 4 dye-based FLIPR assay; format: functional, cell-based
[11] = molecular target: T1, Peroxisome proliferator-activated receptor gamma (Homo sapiens); assay: Displacement of [3H]-agonist from human PPARgamma expressed in baculovirus infecetd Sf9 cells system up to 30 uM after 10 hrs in presence of DR2 by scintillation proximity assay; how it was run: as §1
[12] = molecular target: T3, Peroxisome proliferator-activated receptor delta (Homo sapiens); assay: Displacement of [3H]-agonist from human PPARdelta expressed in baculovirus infecetd Sf9 cells system up to 30 uM after 10 hrs in presence of DR2 by scintillation proximity assay; how it was run: as §1
[13] = molecular target: T2, Free fatty acid receptor 1; assay: Competitive displacement of [3H]-TAK-875 from full length human recombinant GPR40 expressed in HEK293 cell membranes after 2 hrs by scintillation counting
How it was run: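 Binding was measured as competitive inhibition of [3H]-TAK875 (fasiglifam) binding to membranes from cells overexpressing recombinant human GPR40. Ki is reported with SEM and n.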

[14] = molecular target: T2, Free fatty acid receptor 1; assay: Agonist activity at human PK-tagged GPR40 expressed in HEK293 cells assessed as EA-tagged beta-arrestin recruitment after 90 mins in presence of 1 % heat inactivated FBS by beta-galactosidase reporter gene assay relative to untreated control; format: cell-based
[15] = molecular target: T2, Free fatty acid receptor 1; assay: Agonist activity at human GPR40 receptor expressed in HEK293 cells assessed as increase in intracellular calcium flux after 2.5 hrs measured over 3 mins by calcium 4 dye-based FLIPR assay relative to linoleic acid; format: functional, cell-based; parameters: Activity: concentration or dose not given beside the values
How it was run: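 Human GPR40 calcium flux was read on FLIPR. Percent stimulation is expressed against the response to 100 uM linoleic acid.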

| Activity [1] | fraction unbound [2] | EC50 [3] [nM] | %max [4] [%] | EC50 [5] [nM] | Activity [6] | Activity [7] | Activity [8] | EC50 [9] [nM] | Activity [10] | Activity [11] | Activity [12] | Ki [13] [nM] | %max [14] [%] | Activity [15] [%] | SMILES | Activity (3T3-L1) |
| --- | --- | --- | --- | --- | --- | --- | --- | --- | --- | --- | --- | --- | --- | --- | --- | --- |
| inactive | < 0.01 | 16 | 133 | 562 | inactive | inactive | inactive | 681 | Active | inactive | inactive | 102 | 121 | 74 | CC#C[C@@H](CC(=O)O)c1ccc(OCc2ccc3nc(-c4ccc(OCCOC)cc4)nn3c2)cc1 | inactive |
| inactive | < 0.01 | 1 | 142 | 98 | inactive | inactive | inactive | 166 | Active | inactive | inactive | 60 | 127 | 64 | CC#C[C@@H](CC(=O)O)c1ccc(OCc2ccc3nc(-c4ccc(OC(F)F)cc4)nn3c2)cc1 | inactive |
| inactive | < 0.01 | 2 | 123 | 30 | inactive | inactive | inactive | 67 | Active | inactive | inactive | 32 | 154 | 65 | CC#C[C@@H](CC(=O)O)c1ccc(OCc2ccc3nc(-c4ccc(C(C)C)cc4)nn3c2)cc1 | inactive |
| inactive | < 0.01 | 9 | 125 | 216 | inactive | inactive | inactive | 443 | Active | inactive | inactive | 35 | 124 | 65 | CC#C[C@@H](CC(=O)O)c1ccc(OCc2ccc3nc(-c4ccc(C#N)cc4)nn3c2)cc1 | inactive |

The remaining lines, values behind:

| SMILES | Activity [1] | fraction unbound [2] | EC50 [3] [nM] | %max [4] [%] | EC50 [5] [nM] | Activity [6] | Activity [7] | Activity [8] | EC50 [9] [nM] | Activity [10] | Activity [11] | Activity [12] | Ki [13] [nM] | %max [14] [%] | Activity [15] [%] | Activity (3T3-L1) |
| --- | --- | --- | --- | --- | --- | --- | --- | --- | --- | --- | --- | --- | --- | --- | --- | --- |
| CC#C[C@@H](CC(=O)O)c1ccc(OCc2ccc3nc(-c4ccc(OCCC(C)(C)O)cc4)nn3c2)cc1 | inactive | < 0.01 | 72 | 121 | 68 | inactive | inactive | inactive | 301 | Active | inactive | inactive | 37 | 132 | 89 | inactive |
| CC#C[C@@H](CC(=O)O)c1ccc(OCc2ccc3nc(-c4c(C)cc(OCCCS(C)(=O)=O)cc4C)nn3c2)cc1 | inactive | < 0.01 | 117 | 140 | 95 | inactive | inactive | inactive | 1490 | Active | inactive | inactive | 63 | 114 | 71 | inactive |

Reference: ChEMBL document CHEMBL4024777, “Discovery of LY3104607: A Potent and Selective G Protein-Coupled Receptor 40 (GPR40) Agonist with Optimized Pharmacokinetic Properties to Support Once Daily Oral Treatment in Patients with Type 2 Diabetes Mellitus” (J Med Chem, 2018)
